# Screening data as filed in PubChem.
# Hits are enriched below; roughly 3.4% of the tested compounds scored in any of these assays.
# rRNA inh HTS – selective bacterial rRNA inhibition in E. coli; E. coli WT GFP vs humanized-ribosome RFP mutants, fluorescence, 24 h; hits give low values; DMSO median 0, no signal -100; GFP signal change (wild-type ribosome), % (concentration not given with the values); 350,000 compounds, 1.6% hits;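 active means significant combined selectivity score with lowered wild-type GFP, culture density cut under 30%, mutant RFP and density less affected; inactive means any of these conditions unmet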
# E-selectin induc – induces E-selectin expression in human endothelial cells. 260,000 compounds, 0.37% hits. activation, % at 7.58 µM. P16581. HUVEC E-selectin immunofluorescence imaging; normalized: neutral wells 0, TNF-alpha wells 100;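 active means mean E-selectin-positive cell signal at least 10% of the positive control, reached in at least 60% of replicates, without over 20% cell loss; inconclusive means no rule given, readout overlaps actives, possibly toxicity-flagged; inactive means the rest, including those meeting only one limit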
#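 material = human umbilical vein endothelial cells (HUVEC), E-selectin induction | quantity = 3,000 cells/well | medium = EGM-2 growth medium on 0.1% gelatin-coated wells | technique = immunofluorescence imaging | read-out basis = % PE-positive cells | control set = TNF-alpha positive control, DMSO neutral control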
# ERAP1 inh – ERAP1 (human) enzyme inhibition. recombinant ERAP1, Leu-AMC fluorescence, 60 min. 340,000 compounds, 0.15% hits. inhibition, % at 10.7 µM. Q9NZ08;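 active means mean replicate inhibition of at least 30%, or all replicates individually reaching that 30% level; inactive means mean below 30% and not every replicate reaching it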;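 further: 0% = neutral control wells and 100% = L-leucinethiol positive control wells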
# S100A4 inh HTS – S100A4-myosin IIA interaction inhibition | AID 652163 | 360,000 compounds, 0.14% hits | P26447 | S100A4/TAMRA-MyoIIA peptide fluorescence polarization | inhibition, % at 10.7 µM;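 active means mean inhibition of at least 70% across replicates, with every replicate also reaching that level; inconclusive means mean inhibition reaches 70% but some replicates fall short; inactive means mean inhibition below 70%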
# Target sequence (P26447 whole entry, looked up): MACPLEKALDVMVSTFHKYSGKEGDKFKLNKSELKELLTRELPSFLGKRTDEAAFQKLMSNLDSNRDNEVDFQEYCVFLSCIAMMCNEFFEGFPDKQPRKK
#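 Test system: S100A4 monomer protein. Medium: HEPES buffer with Ca2+, pH 7.2. Reagent: fluorescent myosin IIA peptide, 5 nM. Compound dosing: single-point compound testing. Timing: 5 min between mix addition and reading. Benchmarks: DMSO neutral and TFP positive wells.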
# SIRT5 inh – inhibitors of human sirtuin-5 desuccinylase | Q9NXA8 | Purified SirT5, succinyl-peptide AMC, trypsin-coupled fluorescence | inhibition, % at 15 µM | 330,000 compounds, 1.1% hits | AID 652115; in the data active means inhibition above about 15%; inconclusive means no clear call, values can overlap the other calls
# Target sequence (Q9NXA8 whole entry, looked up): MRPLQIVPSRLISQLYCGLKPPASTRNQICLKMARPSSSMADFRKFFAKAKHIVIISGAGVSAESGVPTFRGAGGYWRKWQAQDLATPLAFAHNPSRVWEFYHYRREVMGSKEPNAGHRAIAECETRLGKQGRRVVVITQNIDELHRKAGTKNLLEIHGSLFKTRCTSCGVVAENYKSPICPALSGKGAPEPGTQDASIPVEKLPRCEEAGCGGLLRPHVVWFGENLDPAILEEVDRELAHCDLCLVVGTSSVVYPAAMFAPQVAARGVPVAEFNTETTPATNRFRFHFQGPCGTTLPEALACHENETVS
# MLL AF4-AF9 inh – blocks AF4 peptide binding to human AF9; P42568; AlphaScreen, biotin-AF4 peptide binding to FLAG-AF9; 350,000 compounds, 0.47% hits; inhibition, % at 10 µM;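 active means every replicate reaching a set inhibition limit, whatever the replicate mean, cut at about 25% in these data; inconclusive means mean inhibition reaches that limit but some replicates miss it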;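 further: 0% = plate neutral control median and 100% = total signal loss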
# AID977621 – wild-type E. coli growth inhibition versus H69 humanized strain – H69 mutant RFP, wild-type GFP, cherry-pick, dose response | activity change, negative = inhibition at 50 µM | fluorescence, 24 h | 1,900 tested, under 10 active | shares compounds with rRNA inh HTS | AID 977621;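 active means Wild-type ribosome reporter drop at least double the humanized mutant ribosome reporter drop, growth loss under a set limit; inconclusive means no clear call, values can overlap the other calls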;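 further: wild-type GFP and H69 mutant RFP strains grown together 50/50 in each well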
# AID977628 – growth of wild-type and h24-humanized E. coli strains – h24 mutant RFP vs wild-type GFP, cherry-pick, dose response. AID 977628. shares compounds with rRNA inh HTS. 1,900 tested, under 10 active. E. coli WT GFP strain growth, fluorescence, 24 h. activity change, negative = inhibition at 50 µM;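 active means compound lowering the normal-ribosome reporter at least twice as much as the humanized-ribosome reporter, growth loss under a set limit; inconclusive means no clear call, values can overlap the other calls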;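 further: wild-type GFP and h24 humanized RFP strains co-cultured 1 to 1 per well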
# Numbers without * were called inactive; u = inconclusive; x = not tested or not shown; [ ] = another dose, or the depositor's remark.
SMILES,rRNA inh HTS,E-selectin induc,ERAP1 inh,S100A4 inh HTS,SIRT5 inh,MLL AF4-AF9 inh,AID977621,AID977628
COc1cc2ccccc2cc1C(=O)NC1CCCCC1,-28*,x,-5,-17,0,0,-16,-9.7
CCCNC(=O)Nc1ccc2c(c1)C(=O)N(C)C[C@H](OC)[C@H](C)CN(C(=O)C1CC1)[C@@H](C)CO2,4,0,-2,7,-2,2,x,x
O=C(O)c1cc(-c2ccc(Cl)s2)nc2ccccc12,-27*,x,4,3,-10,-1,-13,u
CC(C)Oc1nc(-c2ccccc2Cl)nc2ccccc12,-18*,1,7,4,1,-3,x,-11
Cc1noc(C)c1NC(=O)N[C@@H]1CC[C@H](CC(=O)Nc2ccccc2)O[C@@H]1CO,1,0,0,5,-2,-2,x,x
C[C@H]1CN([C@@H](C)CO)C(=O)c2c(c3ccccc3n2C)-c2ccccc2CO[C@@H]1CN(C)Cc1ccccc1,-42*,0,4,4,5,10,u,u
O=C(Cc1cccc(NC(=O)C2CCCN(C(=O)CCc3ccccc3)C2)c1)Nc1cccc(C(=O)N2CCOCC2)c1 (centres undefined),-1,0,-5,-1,-3,2,x,x
CO[C@H]1CN(C)C(=O)c2cc(NC(=O)CC(F)(F)F)ccc2OC[C@@H](C)N(C(=O)C2CCOCC2)C[C@@H]1C,2,0,2,-39,3,-16,x,x
COc1ccc(C2CC(c3ccc(Br)cc3)=NN2C(=O)CN2CCCC2)cc1 (centres undefined),-19*,0,6,0,-3,11,-3.5,u
COCCCNC(=O)c1ccc(-c2nc3ccccc3nc2-c2ccccc2)cc1,-32*,x,0,-3,-3,2,0.2,-3.1
COc1ccc(CC(=O)NCc2cccc(CNC(=O)Cc3ccc(OC)c(OC)c3)c2)cc1OC,20,2,4,4,-3,2,x,x
Cc1ccc(SCCC(=O)N2CCC(C(N)=O)CC2)cc1,x,2,x,x,x,x,x,x
c1ccc2c(c1)nc(N1CCCCCC1)c1ccccc12,-31*,2,16,-2,-5,x,-22,x
COc1cccc(C(=O)N2C[C@@H]3[C@H](c4ccccc42)[C@H](CO)N3Cc2ccccc2Cl)c1,-33*,0,x,6,-1,3,x,u
Cc1ccc([N+](=O)[O-])c(OCCn2cnc3ccccc32)c1,-20*,x,2,-1,1,-3,-2.8,-6.6
Cc1ccc2cccc(OCc3ccccc3)c2n1,-26*,0,-3,-1,-3,-5,-10,-8
C[C@@H]1CN([C@H](C)CO)C(=O)c2cc(Br)cnc2O[C@H]1CN(C)Cc1cccnc1,6,0,14,2,10,-3,x,x
CO[C@@H]1CN(C)C(=O)c2ccc(NS(=O)(=O)c3ccccc3Cl)cc2OC[C@H](C)NC[C@H]1C,2,0,-1,2,0,-1,x,x
COc1cc(NC(=O)CSc2nc(C)cs2)cc(OC)c1,-30*,x,0,2,-4,-30,-16,x
Cc1noc(C)c1NC(=O)Nc1ccc2c(c1)C(=O)N([C@H](C)CO)C[C@H](C)[C@@H](CN(C)C(=O)Nc1ccc3c(c1)OCO3)OCCCC[C@@H](C)O2,-37*,0,-2,-8,-2,0,-2.5[23.5 µM],u
COc1ccc2c(CC(=O)NCc3ccc4c(c3)OCO4)coc2c1,-25*,x,-2,-1,-4,8,2.3,u
COc1cc(C(=O)N(C)CCOc2ccc(C)cc2)ccc1OC1CCN(C(C)=O)CC1,x,0,-2,-1,0,0,x,x
CS(=O)(=O)c1ccc(S(=O)(=O)NCC2CCN(C(=O)C(=O)c3cc4ccccc4o3)CC2)cc1,3,0,2,-7,x,1,x,x
